Data from ChEMBL document CHEMBL1122607, “Heterocyclic analogues of chlorcyclizine with potent hypolipidemic activity” (J Med Chem, 1984).
“And” between values parts separate entries of the source, which are not always exact repeats. Equal entries are not always repeated.

Assays:
[1] = system: Rattus norvegicus; test: Hypolipidemic activity was measured as reduction in rat serum cholesterol after oral administration in male Wistar rats at 200 mg / (kg day); type: functional
Summary of the method: (§1)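 Cholesterol-fed rats given the test compound orally by gavage on the last 3 days, with controls receiving vehicle (0.5% tragacanth mucilage). After overnight starvation, rats were killed under CO2 3 h after the last dose and bled by cardiac puncture. Serum cholesterol and triglyceride were measured by autoanalyzer and expressed as percentage reduction from control levels, with Student's t test.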

[2] = system: Rattus norvegicus; test: Hypolipidemic activity was measured as reduction in rat serum triglyceride after oral administration in male Wistar rats at 200 mg / (kg day); type: functional; summary of the method: as §1
[3] = system: Rattus norvegicus; test: Hypolipidemic activity was measured as reduction in rat serum cholesterol after oral administration in male Wistar rats at 100 mg / (kg day); type: functional; summary of the method: as §1
[4] = system: Rattus norvegicus; test: Hypolipidemic activity was measured as reduction in rat serum triglyceride after oral administration in male Wistar rats at 100 mg / (kg day); type: functional; summary of the method: as §1
[5] = system: Rattus norvegicus; test: Hypolipidemic activity was measured as reduction in rat serum cholesterol after oral administration in male Wistar rats at 30 mg / (kg day); type: functional; summary of the method: as §1
[6] = system: Rattus norvegicus; test: Hypolipidemic activity was measured as reduction in rat serum cholesterol after oral administration in male Wistar rats at 100 mg/(kg day); type: functional; summary of the method: as §1
[7] = system: Rattus norvegicus; test: Hypolipidemic activity was measured as reduction in rat serum cholesterol after oral administration in male Wistar rats at 10 mg / (kg day); type: functional; summary of the method: as §1
[8] = system: Rattus norvegicus; test: Hypolipidemic activity was measured as reduction in rat serum triglyceride after oral administration in male Wistar rats at 10 mg / (kg day); type: functional; summary of the method: as §1
[9] = system: Rattus norvegicus; test: Hypolipidemic activity was measured as reduction in rat serum triglyceride after oral administration in male Wistar rats at 30 mg / (kg day); type: functional; summary of the method: as §1
[10] = system: Rattus norvegicus; test: Minimum effective dose (MED) is the dose (mg/kg)that cause significant reduction in serum cholesterol of 30% compared to concurrent controls.; type: functional; design: unit: mg/kg
Summary of the method: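 MED was calculated from the log dose/response curve as the dose giving a statistically significant 30% fall in serum cholesterol versus concurrent controls. Measured in the 3-day oral cholesterol-fed rat screen, or in a 2-week test: groups of eight young male Wistar rats on cholesterol/cholic acid-supplemented or normal diet, dosed orally by gavage daily for 14 days, vehicle 0.5% tragacanth mucilage.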

[11] = The therapeutic safety margin (TSM) is the ratio of the minimum lethal dose (mg/kg)to the MED; type: ADME, organism-based; settings: in vivo
Summary of the method: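 Young male Wistar rats, eight per group, on cholesterol/cholic acid-supplemented or normal diet; graded oral gavage doses daily for 14 days; vehicle controls (0.5% tragacanth mucilage). Mortalities recorded to give the minimum lethal daily dose. After overnight fasting, serum cholesterol assayed by autoanalyzer. MED is the dose giving a significant (t test) 30% cholesterol fall, from the log dose/response curve. TSM = minimum lethal dose/MED.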

Row | SMILES | Reduction [3] [%] | Reduction [4] [%] | Reduction [5] [%] | Reduction [6] | Reduction [9] [%] | further results
1 | CN1CCN(C(c2ccccc2Cl)c2nccn2C)CC1 (centres undefined) |  |  |  |  |  | Reduction [1]: 53%; Reduction [2]: 64%
2 | Cc1cc(C(c2ccccc2)N2CCN(Cc3ccccc3)CC2)sn1 (centres undefined) |  |  |  |  |  | Reduction [1]: 26%; Reduction [2]: 56%
3 | Cc1cc(C(c2ccc(C(C)C)cc2)N2CC(C)NC(C)C2)sn1 (centres undefined) | 16 | 32 |  |  |  | 
4 | Cc1cc(C(c2cccc([N+](=O)[O-])c2)N2CCN(C)CC2)sn1 (centres undefined) | 2 | 17 |  |  |  | 
5 | Cc1cc(C(c2ccc(C3CCCCC3)cc2)N2CCN(C)CC2)sn1 (centres undefined) |  | 73 | 7 | 64% |  | 
6 | Cc1ccc(C(c2sncc2C)N2CCN(C)CC2)cc1C (centres undefined) |  | 73 | 15 | 74% | 9 | Reduction [7]: 20%; Reduction [8]: 21%
7 | COc1ccc(C(c2cc(C)ns2)N2CCN(C)CC2)cc1OC (centres undefined) |  |  |  |  |  | Reduction [1]: 7%; Reduction [2]: 4%
8 | Cc1cc(C(c2ccc(C)c(C)c2)N2CCN(C)CC2)sn1 (centres undefined) | 11 | 1 |  |  |  | 
9 | CC(C)OC(=O)C(C)(C)Oc1ccc(C(=O)c2ccc(Cl)cc2)cc1 [FENOFIBRATE] |  |  |  |  |  | MED [10]: 200
10 | CCOC(=O)C(C)(C)Oc1ccc(Cl)cc1 [CLOFIBRATE] |  |  |  |  |  | MED [10]: 200
11 | CCOC(=O)N1CCN(C(c2ccc(C(C)C)cc2)c2cc(C)ns2)CC1 (centres undefined) | 10 | 6 |  |  |  | 
12 | Cc1cc(C(c2ccc(OC(C)C)cc2)N2CCN(C)CC2)sn1 (centres undefined) |  | 31 |  | 33% |  | 
13 | Cc1cc(C(c2ccc(Oc3ccccc3)cc2)N2CCN(C)CC2)sn1 (centres undefined) |  | 59 | 17 | 42% | 25 | 
14 | Cc1cnsc1C(c1ccccc1Cl)N1CCN(C)CC1 (centres undefined) |  | 90 | 44 | 80% | 10 | Reduction [7]: 16%; MED [10]: 20; Reduction [8]: 1%; therapeutic safety margin (minimum lethal dose / MED) [11]: < 20
15 | Cc1cc(C(c2cccc(C(F)(F)F)c2)N2CCN(C)CC2)sn1 (centres undefined) | 8 | 30 |  |  |  | 
16 | Cc1cc(C(c2ccc(C(C)C)cc2)N2CCNCC2)sn1 (stereo in doubt; 66) |  | 73 | 59 | 68% | 23 | Reduction [7]: 38%; Reduction [8]: 4%
17 | Cc1cnsc1C(c1ccc(CC(C)C)cc1)N1CCN(CCO)CC1 (centres undefined) |  | 97 | 86 | 85% | 81 | Reduction [7]: 48%; MED [10]: 6; Reduction [8]: 48%
18 | Cc1ccccc1C(c1c(C)noc1C)N1CCNCC1 (centres undefined) |  | 80 | 26 | 76% | 21 | Reduction [7]: 2%; Reduction [8]: 46%
19 | O=C(O)c1cccnc1 [NIACIN] |  |  |  |  |  | MED [10]: 400
20 | Cc1noc(C)c1C(OC1CCNCC1)c1ccc(C(C)C)cc1 (centres undefined) |  | 23 | 4 | 45% | 8 | 

Row | SMILES | Reduction [3] [%] | Reduction [4] [%] | Reduction [5] [%] | Reduction [6] | Reduction [9] [%] | further results
21 | Cc1cc(C(c2ccccc2F)N2CCN(C)CC2)sn1 (centres undefined) |  |  |  |  |  | Reduction [1]: 25%; Reduction [2]: 57%
22 | Cc1cc(C(Nc2cccnc2)c2ccc(C(C)C)cc2)sn1 (centres undefined) | 16 | 5 |  |  |  | 
23 | Cc1cc(C(O)(c2ccc(C(C)C)cc2)C2CCN(C)CC2)sn1 (centres undefined) |  | 85 | 57 | 67% | 57 | Reduction [7]: 28%; Reduction [8]: 25%
24 | Cc1cc(C(c2ccc(OCc3ccccc3)cc2)N2CCN(C)CC2)sn1 (centres undefined) | 11 | 34 |  |  |  | 
25 | Cc1cc(C(c2ccccc2OC(C)C)N2CCN(C)CC2)sn1 (centres undefined) |  | 86 |  | 83% |  | 
26 | Cc1cc(C(c2ccc(C(C)C)cc2)N2CCN(C(=O)c3ccccc3)CC2)sn1 (centres undefined) | 26 | 16 |  |  |  | 
27 | CCc1ccccc1C(c1cc(C)ns1)N1CCN(C)CC1 (centres undefined) |  | 88 | 71 | 81% |  | 
28 | CN1CCN(C(c2ccccc2)c2ccc(Cl)cc2)CC1 (centres undefined) [CHLORCYCLIZINE] |  |  |  |  |  | MED [10]: 15; therapeutic safety margin (minimum lethal dose / MED) [11]: 10
29 | Cc1ccc(C(c2ccns2)N2CCN(C)CC2)cc1 (centres undefined) |  |  | 4 |  | 9 | Reduction [1]: 30%; Reduction [2]: 36%
30 | Cc1cc(C(c2cccc(Cl)c2)N2CCN(C)CC2)sn1 (centres undefined) |  | 41 |  | 33% |  | 
31 | CCc1ccc(C(c2ccns2)N2CCN(C)CC2)cc1 (centres undefined) | 32 |  |  | 74% and 58% |  | MED [10]: 10; therapeutic safety margin (minimum lethal dose / MED) [11]: < 20
32 | COc1ccc(C(c2cc(C)ns2)N2CCN(C)CC2)cc1 (centres undefined) |  |  |  |  |  | Reduction [1]: 0%; Reduction [2]: 23%
33 | CC(C)c1ccc(C(c2ccns2)N2CCN(CCO)CC2)cc1 (centres undefined) |  | 89 | 80 | 74% | 49 | MED [10]: 5; therapeutic safety margin (minimum lethal dose / MED) [11]: 40
34 | CN1CCN(C(c2ccccc2)c2ccccn2)CC1 (centres undefined) |  | 74 | 22 | 81% | 16 | 
35 | Cc1noc(C)c1C(c1ccccc1Cl)N1CCN(C)CC1 (centres undefined) |  | 41 | 7 | 52% | 6 | 
36 | Cc1noc(C)c1C(c1ccc(C(C)C)cc1)N1CC[N+](C)(C)CC1 (centres undefined) | 1 | 28 |  |  |  | 
37 | Cc1cc(C(OCCN(C)C)c2ccc(C(C)C)cc2)sn1 (centres undefined) |  | 41 | 3 | 45% | 36 | 
38 | Cc1ccccc1C(c1sncc1C)N1CCN(C)CC1 (centres undefined) |  | 64 |  | 72% |  | 
39 | Cc1cccc(C(c2cc(C)ns2)N2CCN(C)CC2)c1 (centres undefined) | 26 | 22 |  |  |  | 
40 | COc1cccc(C(c2cc(C)ns2)N2CCN(C)CC2)c1 (centres undefined) |  |  |  |  |  | Reduction [1]: 3%; Reduction [2]: 2%

Row | SMILES | Reduction [3] [%] | Reduction [4] [%] | Reduction [5] [%] | Reduction [6] | Reduction [9] [%] | further results
41 | CCCCOc1ccccc1C(c1cc(C)ns1)N1CCN(C)CC1 (centres undefined) |  | 67 | 32 | 74% | 57 | 
42 | Cc1cc(C(c2ccccc2C(C)C)N2CCN(C)CC2)sn1 (centres undefined) |  |  | 36 |  | 9 | 
43 | Cc1cc(C(c2ccc(C(C)C)cc2)N2CCN(S(C)(=O)=O)CC2)sn1 (centres undefined) | 19 | 3 |  |  |  | 
44 | Cc1cc(C(c2ccc(C(C)C)cc2)N2CCOCC2)sn1 (centres undefined) | 7 | 10 |  |  |  | 
45 | CCc1ccc(C(c2sncc2C)N2CCN(CCO)CC2)cc1 (centres undefined) |  |  | 45 |  | 51 | Reduction [7]: 15%; Reduction [8]: 3%
46 | Cc1cc(C(N)c2ccc(C(C)C)cc2)sn1 (centres undefined) |  |  |  |  |  | Reduction [1]: 34%; Reduction [2]: 9%
47 | Cc1noc(C)c1C(OC1CCCN(C)C1)c1ccc(C(C)C)cc1 (centres undefined) |  | 52 | 38 | 79% | 16 | Reduction [7]: 32%; Reduction [8]: 12%
48 | Cc1cc(C(OCCN2CCCC2)c2ccc(C(C)C)cc2)sn1 (centres undefined) | 30 | 2 |  |  |  | 
49 | Cc1cc(C(c2ccc(C(C)C)cc2)C2CCN(C)CC2)sn1 (centres undefined) |  | 42 | 12 | 45% | 32 | 
50 | Cc1cc(C(c2ccc(C(C)(C)C)cc2)N2CCN(C)CC2)sn1 (centres undefined) | 25 | 20 |  |  |  | 
51 | Cc1cc(C(SCCN(C)C)c2ccc(C(C)C)cc2)sn1 (centres undefined) |  | 55 |  | 36% |  | 
52 | Cc1cc(C(c2ccc(C(C)C)cc2)N2CCN(CCO)CC2)sn1 (centres undefined) |  | 73 | 67 | 73% | 14 | Reduction [7]: 23%; MED [10]: 15; Reduction [8]: 0%; therapeutic safety margin (minimum lethal dose / MED) [11]: 20
53 | CCOc1ccccc1C(c1cc(C)ns1)N1CCN(C)CC1 (centres undefined) | 25 | 35 |  |  |  | 
54 | Cc1cc(C(c2ccc(C(C)C)cc2)N2CCCCC2)sn1 (centres undefined) | 16 | 1 |  |  |  | 
55 | Cc1nc(C)c(C(c2ccccc2Cl)N2CCN(C)CC2)s1 (centres undefined) |  | 79 |  | 78% |  | 
56 | Cc1ccc(C(c2cc(C)ns2)N2CCN(C)CC2)cc1 (centres undefined) | 9 |  |  |  |  | 
57 | Cc1cc(C(c2ccc(F)cc2)N2CCN(C)CC2)sn1 (centres undefined) | 11 | 15 |  |  |  | 
58 | Cc1noc(C)c1C(c1ccccc1Cl)N1CCNCC1 (centres undefined) |  | 97 | 14 | 87% | 62 | 
59 | Cc1ccccc1C(c1nccn1C)N1CCN(C)CC1 (centres undefined) | 5 | 29 |  |  |  | 
